The test system of one data set is Leishmania amazonensis. In words: Tested for growth inhibitory activity against Leishmania amazonensis promastigotes. Format: functional, organism-based. Put shortly: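 L. amazonensis promastigotes (MHOM/BR/77/LTB0016), grown at 25 °C in LIT medium with 10% heat-inactivated FCS, harvested late log phase, adjusted to 4×10^6/mL. Drugs in DMSO (≤1.6% v/v) at 160 to 5 μg/mL; 24 h incubation; parasites counted in Neubauer chamber; inhibition versus DMSO and untreated controls; IC50 by linear regression of inhibition against log concentration.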

Data set [1] is described as follows: pKa was determined. Format: physicochemical.
The nature of data set [2]: Partition coefficient (logP). Format: physicochemical. The settings on record: octanol/water. A digest of the protocol: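 Shake-flask octanol/aqueous buffer pH 7.4 partition; compound stock 4 × 10^-3 M in 1,4-dioxane; phases shaken 1 h at 25.0 ± 0.1 °C, centrifuged 15 min; both layers read by UV at λmax 320–354 nm; three replicates. P taken as quotient of buffer and octanol concentrations. Some values instead calculated from unsubstituted parent log P plus hydrophobic fragmental constants (log PX = log PH + πX).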

IC50, pKa and logP data for 18 compounds are collected here from ChEMBL document CHEMBL1137223, “Antileishmanial pyrazolopyridine derivatives: synthesis and structure-activity relationship analysis” (J Med Chem, 2004).

Several values for one entry are separate records, joined by “and”; a condition that tells them apart may be missing. Identical values can stand only once.

Regarding `CCN(CC)Cc1cc(Nc2ccnc3cc(Cl)ccc23)ccc1O.Cl`, the IC50 in the data set with Leishmania amazonensis is 0.34 µg/mL and 950 nM.
On to `CCOC(=O)c1cnc2c(c(C)nn2C)c1Nc1cccc([N+](=O)[O-])c1`, for which the pKa in data set [1] is 8.38. Moreover, the logP in data set [2] is 0.68. For the same compound, the IC50 in the data set with Leishmania amazonensis was 6.11 µg/mL and 17.2 µM.
Regarding `CCOC(=O)c1cnc2c(c(C)nn2C)c1Nc1ccccc1`, the pKa in data set [1] is 8.23. Further, the logP in data set [2] came to 0.96. In addition, in the data set with Leishmania amazonensis, the IC50 is 30.7 µg/mL and 98.9 µM.
`CCOC(=O)c1cnc2c(c(C)nn2C)c1Nc1ccc(Cl)cc1` displayed a pKa in data set [1] of 7.98. Besides, in data set [2], the logP came to 1.32. The IC50 in the data set with Leishmania amazonensis is 1.34 µg/mL and 3.89 µM.
For the compound `CCOC(=O)c1cnc2c(c(C)nn2C)c1Nc1ccc(F)cc1`, in data set [1], the pKa turned out to be 8.14. Also, the logP in data set [2] was found to be 0.7. In the data set on Leishmania amazonensis, the IC50 is 12.8 µg/mL and 39 µM.
As for `CCOC(=O)c1cnc2c(c(C)nn2C)c1Nc1ccc([N+](=O)[O-])cc1`, in data set [1], the pKa is 8.8. The same compound gave a logP in data set [2] of 0.68. In addition, the half-maximal inhibitory concentration (IC50) in the data set with Leishmania amazonensis was 114 µg/mL and 321 µM.
As to `CCOC(=O)c1cnc2c(c(C)nn2C)c1Nc1ccc(Br)cc1`, the pKa in data set [1] stood at 8.39. The compound also displayed a logP in data set [2] of 1.82. Besides, in the data set with Leishmania amazonensis, the IC50 was 4.57 µg/mL and 11.7 µM.
Take `CCOC(=O)c1cnc2c(c(C)nn2C)c1Nc1ccc(OC)cc1`: the pKa in data set [1] was found to be 8.07. In data set [2], this compound displayed a logP of 0.94. Further, the IC50 with Leishmania amazonensis is 10.9 µg/mL and 32 µM.
Turning to `CCOC(=O)c1cnc2c(c(-c3ccccc3)nn2-c2ccccc2)c1Nc1ccc(O)cc1`, the logP in data set [2] was 3.09. The IC50 with Leishmania amazonensis is 0.34 µg/mL and 750 nM.
Turning to `CCOC(=O)c1cnc2c(c(C)nn2C)c1Nc1cccc(Cl)c1`, in data set [1], the pKa is 9.05. The compound further registered a logP in data set [2] of 1.67. Further, in the data set on Leishmania amazonensis, the IC50 was 4.79 µg/mL and 13.9 µM.
`CCOC(=O)c1cnc2c(c(C)nn2-c2ccccc2)c1Nc1ccc(O)c(CN(CC)CC)c1` came in with a log partition coefficient (logP) in data set [2] of 2.05. For the same compound, in the data set with Leishmania amazonensis, the half-maximal inhibitory concentration (IC50) was 0.18 µg/mL and 390 nM.
The compound `CCOC(=O)c1cnc2c(c(C)nn2C)c1Nc1ccc(O)cc1` showed a pKa in data set [1] of 9.98. In data set [2], this compound came in with a logP of 1.14. For the same compound, in the data set with Leishmania amazonensis, the half-maximal inhibitory concentration (IC50) is 1.37 µg/mL and 4.2 µM.
Turning to `CCOC(=O)c1cnc2c(c(C)nn2C)c1Nc1cccc(OC)c1`, the pKa in data set [1] turned out to be 7.64. The same compound returned a logP in data set [2] of 0.94. Also, the IC50 with Leishmania amazonensis was 7.45 µg/mL and 21.9 µM.
`CCOC(=O)c1cnc2c(c(-c3ccccc3)nn2-c2ccccc2)c1Nc1ccc(O)c(CN(CC)CC)c1`: the lipophilicity (logP) in data set [2] turned out to be 3.45. For the same compound, in the data set with Leishmania amazonensis, the IC50 was 0.06 µg/mL and 120 nM.
As to `CCOC(=O)c1cnc2c(c(C)nn2C)c1Nc1cccc(C)c1`, the pKa in data set [1] stood at 7.06. This compound also registered a logP in data set [2] of 2.27. In addition, the IC50 in the data set with Leishmania amazonensis was 4.82 µg/mL and 14.9 µM.
In turn, `CCOC(=O)c1cnc2c(c(C)nn2-c2ccccc2)c1Nc1ccc(O)cc1` displayed a logP in data set [2] of 1.69. In the data set on Leishmania amazonensis, the half-maximal inhibitory concentration (IC50) is 0.21 µg/mL and 550 nM.
With `CCOC(=O)c1cnc2c(c(C)nn2C)c1Nc1ccc(C)cc1`, the pKa in data set [1] was 8.61. In data set [2], this compound gave a logP of 1.52. Moreover, the IC50 in the data set with Leishmania amazonensis is 10.6 µg/mL and 32.6 µM.
On to `N=C(N)c1ccc(OCCCCCOc2ccc(C(=N)N)cc2)cc1.O=S(=O)(O)CCO`, for which, in the data set on Leishmania amazonensis, the half-inhibitory concentration (IC50) was 0.27 µg/mL and 460 nM.

As usually defined, the IC50 is the concentration that gives 50% inhibition. Higher therefore signals a need for much substance. For orientation: pKa means the pH at which an ionisable group is half protonated. Low values mean a group that gives up its proton readily, high ones a group that holds its proton tightly. A word on the logP: it is a log measure of how a compound divides between an organic and an aqueous phase. A low value points to a more hydrophilic compound.
